From PubChem
Shown are actives, neighbours in structure and some others; about 3.1% of the full set was active somewhere.
MPTP inh = mitochondrial permeability transition pore inhibitors, primary screen, biochemical, isolated mouse mitochondria, absorbance; AID 602449, 2012; actives 1.4% (n = 360,000); inhibition, % at 10 µM; Ca2+ swelling absorbance, 30 min;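 active means inhibition of 50% or more, scaled per plate between neutral and stimulator controls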
ADAM10 inh = human ADAM10 inhibitors, primary screen, biochemical, QFRET, HTS. AID 720582, 2013. inhibition, % at 7 µM. recombinant ADAM10, EDANS/DABCYL FRET peptide cleavage, 3 h. Disintegrin and metalloproteinase domain-containing protein 10 (Homo sapiens), O14672. actives 0.62% (n = 370,000);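 active means inhibition above a per-campaign cutoff equal to the mean of compounds falling between control-based bounds plus 3 SD, cut at about 20% in these data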
Target sequence (O14672 214-748 limits assumed): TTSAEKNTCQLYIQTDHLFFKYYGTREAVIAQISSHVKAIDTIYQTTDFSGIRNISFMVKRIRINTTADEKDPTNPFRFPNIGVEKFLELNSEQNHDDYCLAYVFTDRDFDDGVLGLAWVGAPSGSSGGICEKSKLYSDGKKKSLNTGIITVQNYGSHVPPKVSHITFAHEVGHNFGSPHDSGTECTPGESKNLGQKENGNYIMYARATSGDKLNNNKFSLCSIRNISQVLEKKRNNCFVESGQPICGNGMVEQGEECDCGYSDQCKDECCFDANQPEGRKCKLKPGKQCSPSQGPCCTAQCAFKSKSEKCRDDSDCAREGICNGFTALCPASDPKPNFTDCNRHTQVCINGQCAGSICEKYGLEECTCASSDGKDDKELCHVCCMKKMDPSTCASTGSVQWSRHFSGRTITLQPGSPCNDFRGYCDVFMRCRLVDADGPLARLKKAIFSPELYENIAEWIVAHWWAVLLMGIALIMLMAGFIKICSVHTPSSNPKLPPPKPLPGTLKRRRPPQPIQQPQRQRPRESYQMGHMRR
ADAM17 inh = ADAM17 inhibitors, primary screen, biochemical, QFRET | inhibition, % at 6.95 µM | recombinant ADAM17, EDANS/DABCYL FRET peptide cleavage | actives 0.83% (n = 370,000);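 active means inhibition above the mean of compounds lying between control limits plus 3 SD, set per campaign, cut at about 8.5% in these data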
Lipid droplet = inhibitors of hepatocyte lipid droplet formation, primary screen, imaging, high-throughput imaging, BODIPY stain. actives 0.4% (n = 240,000). inhibition, % at 6.5 µM. AID 1656, 2009. AML12 mouse hepatocytes, oleate lipid droplets;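 active means lipid droplet intensity inhibited by at least 50%, with more than 500 cells counted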
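Assay system: AML12 mouse liver cells | Compound: 6.5 µM single-point dosing | Schedule: Overnight exposure | Technique: Fluorescence imaging, 20x objective, two fields per well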
aDG glyco act = activators of alpha-DG glycosylation, primary screen, uHTS, Pro5-aDG cells, AlphaScreen. activation, % at 10 µM. actives 0.22% (n = 360,000). alpha-DG glycosylation AlphaScreen (IIH6); 0% Pro5, 100% B10-LARGE cell signal;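 active means activation of at least 8% versus controls, or a plate z-score of at least 8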;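 further: Pro5 are CHO cells carrying HIG-tagged alpha-DG that lacks glycosylation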
V-ATPase pH = regulators of yeast V-ATPase proton pumping, primary screen, pHLuorin cytosolic pH fluorescence; S. cerevisiae; AID 504577, 2011; response, % at 10 µM; actives 0.37% (n = 350,000); in the data active means response mostly above about 7.3%, no sharp cut-off; inactive means mostly below about 5.4%; further: actives read high
Numbers stand for hits; – = inactive; ? = inconclusive; · = not tested or not shown.

SMILES	MPTP inh	ADAM10 inh	ADAM17 inh	Lipid droplet	aDG glyco act	V-ATPase pH
CCOC(=O)c1c(C)c(C(=O)Nc2cc(OC)ccc2OC)c(C)n1CC	–	–	–	·	–	15
N=c1c2c(-c3ccccc3)c(-c3ccccc3)n(CCc3ccccc3)c2ncn1C1CCC(O)CC1 (stereo unspecified)	·	–	–	·	·	·
COC(=O)[C@]12C[C@H](CC(=O)NCCCN3CCCC3=O)C(=O)N(Cc3ccco3)C1=C[C@H](C(C)(C)C)O[C@@H]2C	·	–	–	·	·	·
Cc1cc(Cl)ccc1NC(=O)c1ccc2c(c1)OCO2	–	–	–	–	–	15
O=C(NCc1ccccc1Cl)O[C@H]1CC[C@@]23CCCN2C(=O)CCC[C@H]3C1	·	–	–	·	·	·
CCn1cc(S(=O)(=O)CC(=O)Nc2ccc(OC)cc2)c2ccccc21	–	–	–	–	–	16
Cc1ccc(NC(=O)CCC(=O)c2cccs2)cc1	–	–	–	–	–	–
Oc1ccc(CNc2ccc(C(F)(F)F)cc2F)c2cccnc12	·	–	–	·	·	·
Cc1ccc(C(=O)O/N=C2\CCSc3ccc(C)cc32)cc1	–	–	–	–	–	–
CN1CCN(S(=O)(=O)c2cccc(C(=O)NC3CCCC3)c2)CC1	–	–	–	·	–	23
CCOC(=O)c1ccc(NC(=O)Oc2ccccc2)cc1	–	–	–	·	–	–
COC(=O)[C@]12C[C@H](CC(=O)NCc3cccc4ccccc34)C(=O)N(Cc3cccc4ccccc34)C1=C[C@H](C1CCCC1)O[C@@H]2C	·	–	–	·	·	·
CSc1ccccc1NC(=O)CN(c1cccc(C)c1)S(C)(=O)=O	–	–	–	·	–	13
N#CC1=C(N)NC(SCC(=O)c2ccc(Cl)cc2)=C(C#N)C12CCCC2	–	–	–	–	–	–
COC(=O)c1ccc(NC(=O)Nc2ccccc2C)cc1	–	–	–	–	–	–
COC(=O)c1ccc(COc2ccc(F)cc2)o1	–	–	–	61	–	–
O=C(Nc1ccc(Cl)cc1)Nc1ccccc1C(=O)N1CCCC1	·	–	–	·	·	·
CCOC(=O)c1c(C)c(C(=O)Nc2ccccc2)c(C)n1CC	–	–	–	–	–	20
Cc1ccc(OCCOc2c(Cl)cc(Cl)cc2Cl)c([N+](=O)[O-])n1	·	–	–	·	·	·
COc1cc(-c2csc(N3CCC(C(N)=O)CC3)n2)cc(OC)c1OC	·	–	–	·	·	·
COc1ccc(CN(C(=O)CSc2nnc(-c3c[nH]c4ccccc34)o2)c2ccc(F)cc2)cc1OC	–	22	–	–	–	–
CCC(=O)c1ccc(OCC(=O)NC2CCCC2)cc1	–	–	–	·	–	–
COc1ccc(N(CC(=O)Nc2nccs2)S(=O)(=O)c2c(C)nn(C)c2C)cc1	–	–	–	·	–	14
COC(=O)c1cc(-c2cccc(OCc3ccccc3)c2)c(=O)n2c1CCC2	·	–	–	·	·	·
Nc1ccc2nn(-c3ccccc3)nc2c1	–	–	–	–	5.9	–
SMILES	MPTP inh	ADAM10 inh	ADAM17 inh	Lipid droplet	aDG glyco act	V-ATPase pH
COc1ccc(CNCCc2ccccc2)cc1OCC(N)=O	–	–	–	·	–	–
O=C(N/N=C/c1ccc([N+](=O)[O-])o1)c1cc2ccccc2o1	–	–	–	–	3.6	–
Cc1ccc(S(=O)(=O)n2c(C)nc3ccccc32)cc1	–	–	–	–	–	–
Cc1ccc(NC(=O)CSc2nnc(-c3cnccn3)n2-c2ccccc2)cc1	–	–	–	·	–	16
CCOc1ccc(C(=O)Nc2cnn(Cc3ccc(Cl)c(Cl)c3)c2)cc1	–	–	–	·	–	40
CCOc1ccccc1-c1c2cc(O)c(=O)cc-2oc2cc(O)c(O)cc12	–	·	·	–	–	75
CCCOc1ccc(/C=C2\SC(=S)N(CC3CCCO3)C2=O)cc1 (stereo unspecified)	–	–	–	–	–	–
CCOC(=O)[C@]12CCCC=C1N(Cc1ccc(OC)cc1)C(=O)[C@@H]2CC(=O)NCc1ccc(OC)c(OC)c1	·	–	–	·	·	·
COc1ccc2c(c1)sc1nc(-c3ccccc3)cn12	–	–	–	–	14	–
COC(=O)[C@H](C(C)C)N(Cc1cn(Cc2ccc(C)cc2)nn1)S(=O)(=O)c1ccccc1Br	·	–	–	·	·	·
CCOc1ccc(S(=O)(=O)Nc2ccc(C(=O)N/N=C(\C)c3ccc(-n4ccnc4)cc3)cc2)cc1	–	–	9.0	–	–	–
O=C(NC1=C(Nc2ccc(F)cc2)C(=O)c2ccccc2C1=O)c1ccc(Cl)cc1	–	–	–	?	5.4	–
Nc1ccc2nc3c(=O)n(CCc4ccccc4)c(=O)[nH]c3nc2c1	–	–	–	–	–	51
COc1ccc2nc(N3CCCC3)c(C#N)cc2c1	–	–	–	–	–	11
COc1cc(/C=N/NC(=O)c2ccc3ccccc3c2)ccc1Oc1ccc([N+](=O)[O-])cn1	–	–	–	56	–	–
CC(C)(C)c1cc[n+](C2=C([O-])c3ccccc3C(=O)/C2=N\S(=O)(=O)c2cccs2)cc1	–	–	–	–	3.9	–
CCn1c(=S)[nH]c2c(c1=O)C(C)(C)Cc1ccccc1-2	–	–	–	–	–	13
COC(=O)[C@H](C)NC(=O)[C@@H]1CCCN1C(=O)CNP(=O)(OCc1ccccc1)OCc1ccccc1	·	–	–	·	·	·
COC(=O)[C@]12C[C@H](CC(=O)NCC34CC5CC(CC(C5)C3)C4)C(=O)N(Cc3cccc4ccccc34)C1=C[C@H](C1CCCC1)O[C@@H]2C	·	–	–	·	·	·
C=CCn1c(SCc2c(C(=O)OC)sc(N)c2C(=O)OC)nnc1-c1ccc(Br)cc1	–	20	–	–	–	–
O=C(NCCc1ccccc1)C1CCN(c2ncccn2)CC1	–	–	–	–	–	14
CCC(C)(C)C(=O)Nc1cc([N+](=O)[O-])ccc1F	–	–	–	–	–	–
COc1ccc(C(=O)CSc2nnc(-c3cccnc3)n2-c2ccccc2)cc1	·	–	–	·	·	·
COc1cccc(C2CC(c3cccs3)=NN2C(=O)CSC2=NN3CCCC(=O)N=C3S2)c1OC (stereo unspecified)	–	–	–	–	–	–
